We go through 11 molecules from ChEMBL document CHEMBL1143270, “Identification of amidoheteroaryls as potent inhibitors of mutant (V600E) B-Raf kinase with in vivo activity” (Bioorg Med Chem Lett, 2009).

Format in all cases: ADME, organism-based
A short description of series [1]: Half life in Wistar rat at 3 mg/kg, iv and 10 mg/kg, po. As to conditions: in vivo.
A short description of series [2]: Volume of distribution at steady state in Wistar rat at 3 mg/kg, iv and 10 mg/kg, po. The settings on record: in vivo, read-out: Vdss.
The nature of series [3]: Clearance in Wistar rat at 3 mg/kg, iv and 10 mg/kg, po. As to conditions: in vivo.
Series [4] is described as follows: Bioavailability in Wistar rat at 3 mg/kg, iv and 10 mg/kg, po. As to conditions: in vivo. The procedure, abridged: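 Male Han Wistar rats. The iv dose was given as a DMA/PEG/saline (40/40/20) solution and the po dose as a 0.1% HPMC suspension.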

For the molecule `COc1cncc(NC(=O)c2cc(NC(=O)c3cccc(C(C)(C)C#N)c3)ccc2C)c1`, the half-life in series [1] was 30 min. Further, in series [2], the Vd was found to be 1.7 L/kg. This molecule showed a clearance in series [3] of 56 mL/min/kg.
In series [1], `CNc1ccc(NC(=O)c2cc(NC(=O)c3cccc(C(C)(C)C#N)c3)ccc2C)cn1` gave a half-life of 36 min. Also, the Vd in series [2] worked out at 1.7 L/kg. For the same molecule, in series [4], the bioavailability came to 15%. In addition, the clearance in series [3] came out at 53.5 mL/min/kg.
For `Cc1ccc(NC(=O)c2cccc(C(C)(C)C#N)c2)cc1C(=O)Nc1cncc(Cl)c1`, in series [1], the half-life is 54 min. For the same molecule, in series [2], the Vd worked out at 3.1 L/kg. Moreover, in series [4], the bioavailability worked out at 45%. Moreover, in series [3], the clearance came to 60 mL/min/kg.
The like results for `Cc1ccc(NC(=O)c2cccc(C(C)(C)C#N)c2)cc1C(=O)Nc1cnc(N)c(Cl)c1` were, in that order, 60 min, 0.8 L/kg, 30% and 9.5 mL/min/kg.
For `Nc1ncc(NC(=O)c2cc(NC(=O)c3cccc(C(F)(F)F)c3)ccc2Cl)cc1Cl`, the half-life in series [1] was 84 min. For the same molecule, the Vd in series [2] was 1.2 L/kg. The bioavailability in series [4] was determined as 96%. Also, the clearance in series [3] came to 11 mL/min/kg.
Take `Cc1ccc(NC(=O)c2cccc(C(C)(C)C#N)c2)cc1C(=O)Nc1cccnc1`: in series [1], the half-life is 96 min. Moreover, in series [2], the Vd is 2.5 L/kg. This molecule gave a bioavailability in series [4] of 17%. Also, in series [3], the clearance is 42.5 mL/min/kg.
In series [1], `CC(=O)Nc1ccc(NC(=O)c2cc(NC(=O)c3cccc(C(C)(C)C#N)c3)ccc2C)cn1` had a half-life of 42 min. Besides, the Vd in series [2] is 2.7 L/kg. In series [4], this molecule showed a bioavailability of 10%. For the same molecule, the clearance in series [3] worked out at 64 mL/min/kg.
The like results for `Cc1ccc(NC(=O)c2cc(NC(=O)c3cccc(C(C)(C)C#N)c3)ccc2C)cn1` were, in that order, 48 min, 2.9 L/kg, 73% and 47.5 mL/min/kg.
The molecule `Cc1ccc(NC(=O)c2cccc(C(F)(F)F)c2)cc1C(=O)Nc1cnc(N)c(Cl)c1` had a half-life in series [1] of 96 min. In addition, the Vd in series [2] was found to be 1 L/kg. In addition, the bioavailability in series [4] is 78%. Besides, in series [3], the clearance amounted to 8 mL/min/kg.
In series [1], `Cc1ccc(NC(=O)c2cccc(C(C)(C)C#N)c2)cc1C(=O)Nc1ccc(N)nc1` had a half-life of 36 min. Also, in series [2], the Vd stood at 2.3 L/kg. This molecule registered a clearance in series [3] of 75.5 mL/min/kg.
As to `Cc1cncc(NC(=O)c2cc(NC(=O)c3cccc(C(C)(C)C#N)c3)ccc2C)c1`, the half-life in series [1] was 48 min. Moreover, in series [2], the Vd is 1.4 L/kg. The bioavailability in series [4] worked out at 4%. This molecule gave a clearance in series [3] of 32.5 mL/min/kg.
